# High-throughput results: PubChem, several laboratories
# EBV gp42 block = blocks Epstein-Barr virus glycoprotein 42 binding; Q1HVG2; Fluorescence polarization binding assay, mP read-out; inhibition, % (tested at 21.74 µM); 0.42% of 220,000 active; AID 1085; in the data active = inhibition above about 50%
# Target sequence (Q1HVG2 whole entry, looked up): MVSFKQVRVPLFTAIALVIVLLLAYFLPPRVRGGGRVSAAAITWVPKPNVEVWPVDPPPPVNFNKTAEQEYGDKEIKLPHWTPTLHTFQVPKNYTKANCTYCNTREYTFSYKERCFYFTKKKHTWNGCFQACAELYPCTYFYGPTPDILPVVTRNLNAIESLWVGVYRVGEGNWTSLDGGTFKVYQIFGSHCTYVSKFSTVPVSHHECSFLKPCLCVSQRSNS
# CHOP inhibitor = blocks CHOP induction under ER stress. AID 2732. 3.8% of 220,000 active. inhibition, % at 10 µM. CHO-K1 CHOP-promoter luciferase, tunicamycin-induced, 15-18 h;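 active = compounds that reduced the stress-induced luciferase reporter signal by more than about 70% of percent inhibition, limit read from the data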;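 note: 0% = tunicamycin plus vehicle and 100% = wells without tunicamycin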
# WT yeast gro inh = growth inhibition of WT yeast, mitochondrial fusion screen. mitochondrial fusion phenotypic screen, WT strain. 2.1% of 190,000 active. inhibition, % at 10 µM; in the data active = inhibition above about 58%; tested in S. cerevisiae
# Tb MetRS inh = blocks T. brucei methionyl-tRNA synthetase activity. purified T. brucei MetRS, ATP depletion, Kinase-Glo luminescence. inhibition, % at 11.9 µM. 0.4% of 360,000 active. AID 624268;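 active = inhibition above a per-plate cutoff of the control wells' mean inhibition plus 3 SD, cut at about 5.5% in these data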;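 note: 0% = DMSO wells median and 100% = median of wells with control inhibitor compound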
#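 Assay system: T. brucei methionyl-tRNA synthetase, purified | Medium: HEPES buffer with MgCl2, KCl, DTT, spermine, BSA, pyrophosphatase | Compound: 11.9 µM single point | Incubation: 15 min enzyme-compound preincubation, 2 h reaction, 10 min detection, 25 °C | Measured by: Kinase-Glo luciferase luminescence reporting remaining unconsumed ATP | Measure: % inhibition normalized to control-well medians | Replication: Singlicate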
# MPTP inh = blocks calcium-induced mitochondrial swelling | isolated mouse mitochondria, Ca2+ swelling absorbance, 30 min | AID 602449 | inhibition, % at 10 µM | 1.4% of 360,000 active;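 active = inhibition of 50% or more, scaled per plate between neutral and stimulator controls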;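 note: 0% = DMSO wells given calcium and 100% = 1 mM EGTA wells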
# GRIN3A LBD mod = NR3A (human) ligand-binding domain modulation; NR3A LBD differential scanning fluorimetry, Tm shift; 0% = protein alone, 100% = glycine-bound protein; Tm shift relative to glycine control, % at 25 µM; AID 1259313; 2.5% of 340,000 active;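 active = melting temperature shift of at least 10% of the positive control shift, at one fixed dose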
# CHOP inh conf = confirmation of CHOP induction inhibitors | shares compounds with CHOP inhibitor | CHO-CHOP promoter luciferase reporter, tunicamycin-induced, luminescence | inhibition, % at 10 µM | 45% of 2,100 active;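 active = mean of three repeat readings of reporter signal inhibition above a set limit, cut at about 70% in these data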;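 note: 0% = tunicamycin plus vehicle and 100% = wells lacking tunicamycin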
# Numbers without * were called inactive; · = no result given. A selection: hits, their analogues and other compounds. The true share with any hit is near 6.4%.
SMILES,EBV gp42 block,CHOP inhibitor,WT yeast gro inh,Tb MetRS inh,MPTP inh,GRIN3A LBD mod,CHOP inh conf
CCN1C(=O)CC(C(=O)Nc2ccc(F)cc2)SC1=Nc1ccc2c(c1)OCO2 (stereo not given),3.8,20.9,-2.4,1.9,-2.7,-7.1,·
CCCCc1nc2ccccc2n1Cc1nnc2n1-c1ccccc1SC2,-10.5,-7.5,-26.5,-0.1,2.3,-1.6,·
COCc1cn(CC[C@@H]2CC[C@@H](NC(=O)Nc3ccc4c(c3)OCO4)[C@@H](CO)O2)nn1,·,·,·,0.0,0.4,·,·
COc1ccc(S(=O)(=O)Nc2cccc(S(=O)(=O)N3CCCCCC3)c2)cc1,-17.2,-14.8,-14.6,-0.5,1.9,-6.3,·
CC1(C)Nc2ccc(O)cc2-c2c1ssc2=S,-10.0,21.9,12.7,0.1,1.6,-27.9,·
COc1ccc(CN(C)C(=O)Cn2cnc3c(SC)nc(N)nc32)cc1OC,·,·,·,-0.9,-0.4,1.2,·
Cc1occc1-c1nnc(SCC(=O)NC(C)(C)C)n1CC(C)C,-1.3,28.8,-9.6,-0.5,-0.4,1.2,·
CCOC(=O)c1cnc(-n2nc(C)cc2C)nc1NCCc1ccccc1,-2.4,101.1*,74.1*,-0.2,9.4,-1.1,-8.2
COCCNC(=O)CSc1cc(-c2ccccc2)c2ccc(OC)cc2n1,-13.4,36.5,15.4,0.1,-1.4,-6.6,·
COC(=O)c1ccccc1NC(=O)CN1C(=O)CSC1=O,4.7,24.1,4.6,-1.9,0.8,-0.3,·
Cc1cccc(NC(=O)c2ccc3c(c2)C(=O)N(Cc2cccnc2)C3=O)c1C,·,·,·,1.1,1.5,-1.9,·
Cc1nc(SCC(=O)Nc2ccc(F)cc2)c2oc3ccccc3c2n1,-9.4,106.4*,-10.3,0.1,-6.3,2.0,18.9
COc1ccc(C(=O)N/N=C/c2sc3ccccc3c2O)cc1,-188.2,24.3,-8.4,0.4,7.1,5.1,·
O=C(Cn1ncc(Cl)c(Cl)c1=O)N1CCN(S(=O)(=O)c2ccc3ccccc3c2)CC1,-36.6,98.8*,-18.6,0.6,1.1,-1.3,-25.1
Cc1cc(Nc2ccccc2)nc(-c2ccccc2O)n1,1.3,96.3*,-0.1,-0.6,2.8,10.7*,100.1*
O=[N+]([O-])c1ccc(COc2ccccc2CN2CCCC2)cc1,·,·,·,0.0,0.0,-1.4,·
CCOc1ccc(/C=N/NC(=O)c2nnn(-c3nonc3N)c2CN(C)C2CCCCC2)cc1,·,·,·,0.1,0.3,0.6,·
CN(C)S(=O)(=O)c1cccc(NC(=S)NC2CCCCC2)c1,2.9,5.8,-4.4,0.3,3.9,-0.1,·
CCCn1c(=O)c(C(=O)N/N=C/c2ccccc2F)c(O)c2ccccc21,-7.6,67.9,-0.2,-0.2,0.2,0.9,·
COc1ccc2oc(=O)c(-c3cn4ccc(C)cc4n3)cc2c1,-5.3,97.1*,-1.7,-0.7,-0.6,-1.5,-29.9
CCOC(=O)c1oc2ccc(S(=O)(=O)n3nc(-c4ccc(C)cc4)cc3N)cc2c1C,0.7,97.1*,-2.4,-0.8,4.4,0.3,56.1
CC1(C)CC(=O)C2=C(C1)OC1=C(C(=O)CC(C)(C)C1)C2c1ccc(O)cc1O,116.8*,·,4.6,-1.2,-5.0,2.3,-85.5
CCOc1ccc(/C=N/N2C(=O)C(CC(=O)Nc3ccc(F)cc3F)SC2=NC)cc1OC (stereo not given),-14.1,106.4*,1.1,-0.1,3.3,-1.8,14.5
COc1ccc(/C=C/C(=O)NC(=S)NNC(=O)c2ccco2)cc1,-3.3,15.9,-8.9,-0.5,-3.2,-11.3,·
CCN(CC(O)Cn1c2ccccc2c2ccccc21)S(=O)(=O)c1ccc(C)cc1 (stereo not given),0.0,98.6*,34.2,0.4,5.6,2.6,34.8
SMILES,EBV gp42 block,CHOP inhibitor,WT yeast gro inh,Tb MetRS inh,MPTP inh,GRIN3A LBD mod,CHOP inh conf
O=S1(=O)C=C(Sc2nc3ccccc3s2)c2ccccc21,-2.5,·,16.2,·,·,8.9,114.8*
COC(=O)c1cccc(NC(=O)NC23CC4CC(CC(C4)C2)C3)c1,-9.3,100.6*,19.0,-0.2,5.1,-3.6,-41.6
CCCCC1=CC2=C(c3ccco3)C(=O)C(C)(OC(=O)c3ccc(OC)cc3)C(=O)C2=CN1Cc1ccco1 (stereo not given),24.3,101.7*,·,0.4,0.7,-2.3,37.2
Cn1c(-c2ccccc2)c(C(=O)CCl)c2ccccc21,-9.5,107.5*,10.3,-0.9,-0.6,1.7,46.3
C=C(C)COc1ccc(-c2[nH]ncc2Oc2cccc(OC)c2)c(O)c1,7.0,103.0*,1.0,-0.4,7.1,0.4,12.0
O=C(/C=C/c1ccccc1)NC(=S)NNC(=O)Cc1cccs1,7.6,104.0*,12.8,0.3,2.3,-2.4,41.1
Cc1ccc(Cn2c(=O)c3c(nc4n3CCCN4Cc3ccccc3)n(C)c2=O)cc1,-7.6,104.5*,10.4,-0.8,1.2,-23.1,-11.0
O=C(Cc1ccc(Cl)c(Cl)c1)Nc1ccc2[nH]c(=O)[nH]c2c1,-24.4,98.4*,-18.6,-0.8,-1.8,5.6,5.5
Cc1nc2ccc(S(=O)(=O)Nc3ccc(-c4nc5cccnc5s4)cc3)cc2s1,-15.0,-4.2,22.6,-0.7,1.2,0.2,·
O=C(/C=C/c1ccco1)N(Cc1cccc(F)c1)C1CCS(=O)(=O)C1 (stereo not given),·,·,·,-0.6,-2.5,1.2,·
Cc1cc(C)c(S(=O)(=O)c2ccccc2Cl)c(Cl)n1,5.8,-10.8,4.3,-0.6,-1.2,·,·
Oc1ccc(-n2nnnc2SCc2ccccc2Br)cc1,·,·,·,-0.4,7.6,-8.2,·
O=C(c1ccccc1)N1CCN(C(=O)N2CCOCC2)CC1,-26.0,-36.3,-14.1,0.2,-0.2,-1.4,·
COc1ccc(N)c2c1C(=O)c1ccccc1C2=O,1.1,21.1,71.5,-2.0,10.6,-0.1,·
C=CCn1c(=O)c(C(=O)Nc2ccccc2O)c(O)c2ccccc21,-8.9,104.1*,-1.5,0.3,1.1,-1.2,-64.3
CC(=O)n1cc([C@@H]2C=C(C(=O)N3CCN(Cc4ccccc4)CC3)O[C@H](OCc3ccc(CO)cc3)C2)c2ccccc21,-21.6,35.4,20.9,-0.1,1.1,-4.3,·
COc1ccc(/C=N/N2C(=O)C3C4C=CC(CC4)C3C2=O)c(OC)c1 (stereo not given),8.4,-5.8,-12.3,0.2,-1.0,-1.1,·
CCOC(=O)Cc1cc(-c2ccc(O)cc2)nc2ccc3ccccc3c12,4.0,100.9*,4.8,-0.5,3.0,18.4*,96.2*
N#CC1=C(N)N2C(=C(C#N)C1c1ccc(Br)cc1)Nc1ccccc12 (stereo not given),-17.0,105.5*,21.6,·,·,22.6*,94.4*
NCCCCCc1nnc(SCc2ccc(Cl)cc2Cl)o1,-10.9,21.5,2.9,1.4,-5.0,-1.8,·
COc1cc(C(=O)N2CCC(NC(=O)C(Cc3ccc(C)cc3)NC(C)=O)CC2)cc(OC)c1OC (stereo not given),-13.5,43.7,19.3,-0.8,-2.5,0.0,·
CC(C)Oc1cc(NC(=O)CS(=O)CC(=O)Nc2cccc(C(F)(F)F)c2)c(Cl)cc1Cl (stereo not given),-16.4,107.3*,-1.3,-0.5,15.6,26.0*,120.1*
CCOC(=O)c1c(NC(=O)Cn2c(C)nc3ccccc32)sc2c1CCC2,-0.8,47.7,14.9,0.2,2.8,0.5,·
